Calls of active or inactive are those of the source. No cut-off for these calls is given here.
What was measured:
[1] = molecular target: Neuronal acetylcholine receptor; alpha9/alpha10 (Homo sapiens, UniProt Q9GZZ6+Q9UGM1); experiment: Inhibition of human alpha9alpha10 nAChR expressed in xenopus oocytes assessed as inhibition of Ach- induced response at -70 mV holding potential and measured for 1 to 5 days in presence of Ach stimulation by voltage-clamp based electrophysiological method; type: cell-based, Oocyte
Method in brief: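 Two-electrode voltage clamp on Xenopus oocytes expressing human α9α10, recorded 1–5 d after injection. Held at −70 mV at room temperature in Ca²⁺-containing ND-96. A 1 s pulse of 100 µM ACh was given every 60 s and peptide was flowed on. IC50 with 95% CI from 3–5 separate oocytes.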

[2] = molecular target: Neuronal acetylcholine receptor; alpha3/beta2 (Rattus norvegicus, UniProt P04757+P12390); experiment: Inhibition of rat alpha3beta2 nAChR expressed in xenopus oocytes assessed as inhibition of Ach- induced response at -70 mV holding potential and measured for 1 to 5 days in presence of Ach stimulation by voltage-clamp based electrophysiological method; type: cell-based, Oocyte
Method in brief: (§1)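 Xenopus oocytes expressing cloned rat or human nAChR subtypes, recorded 1–5 d after injection. Held at −70 mV at room temperature and pulsed with ACh for 1 s every 60 s while peptide was flowed on. Where noted, Ba²⁺ replaced Ca²⁺ to limit current run-up after block. Values from 3–5 separate oocytes.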

[3] = Inhibition of human alpha1beta1deltaepsilon nAChR expressed in xenopus oocytes assessed as inhibition of Ach- induced response at -70 mV holding potential and measured for 1 to 5 days in presence of Ach stimulation by voltage-clamp based electrophysiological method; type: cell-based; details: Oocyte; method in brief: as §1
[4] = molecular target: Neuronal acetylcholine receptor; alpha2/beta2 (Homo sapiens, UniProt P17787+Q15822); experiment: Inhibition of human alpha2beta2 nAChR expressed in xenopus oocytes assessed as inhibition of Ach- induced response at -70 mV holding potential and measured for 1 to 5 days in presence of Ach stimulation by voltage-clamp based electrophysiological method; type: cell-based, Oocyte; method in brief: as §1
[5] = molecular target: Nicotinic acetylcholine receptor alpha9/alpha10 (Rattus norvegicus, UniProt P43144+Q9JLB5); type: cell-based, Oocyte
[6] = molecular target: Neuronal acetylcholine receptor; alpha2/beta2 (Rattus norvegicus, UniProt P12389+P12390); experiment: Inhibition of rat alpha2beta2 nAChR expressed in xenopus oocytes assessed as inhibition of Ach- induced response at -70 mV holding potential and measured for 1 to 5 days in presence of Ach stimulation by voltage-clamp based electrophysiological method; type: cell-based, Oocyte; method in brief: as §1
[7] = molecular target: Neuronal acetylcholine receptor; alpha2/beta4 (Homo sapiens, UniProt P30926+Q15822); experiment: Inhibition of human alpha2beta4 nAChR expressed in xenopus oocytes assessed as inhibition of Ach- induced response at -70 mV holding potential and measured for 1 to 5 days in presence of Ach stimulation by voltage-clamp based electrophysiological method; type: cell-based, Oocyte; method in brief: as §1
[8] = molecular target: Neuronal acetylcholine receptor; alpha2/beta4 (Rattus norvegicus, UniProt P12389+P12392); experiment: Inhibition of rat alpha2beta4 nAChR expressed in xenopus oocytes assessed as inhibition of Ach- induced response at -70 mV holding potential and measured for 1 to 5 days in presence of Ach stimulation by voltage-clamp based electrophysiological method; type: cell-based, Oocyte; method in brief: as §1
[9] = molecular target: Neuronal acetylcholine receptor; alpha3/beta2 (Homo sapiens, UniProt P17787+P32297); experiment: Inhibition of human alpha3beta2 nAChR expressed in xenopus oocytes assessed as inhibition of Ach- induced response at -70 mV holding potential and measured for 1 to 5 days in presence of Ach stimulation by voltage-clamp based electrophysiological method; type: cell-based, Oocyte; method in brief: as §1
[10] = molecular target: Neuronal acetylcholine receptor; alpha3/beta4 (Homo sapiens, UniProt P30926+P32297); experiment: Inhibition of human alpha3beta4 nAChR expressed in xenopus oocytes assessed as inhibition of Ach- induced response at -70 mV holding potential and measured for 1 to 5 days in presence of Ach stimulation by voltage-clamp based electrophysiological method; type: cell-based, Oocyte; method in brief: as §1
[11] = molecular target: Neuronal acetylcholine receptor; alpha3/beta4 (Rattus norvegicus, UniProt P04757+P12392); experiment: Inhibition of rat alpha3beta4 nAChR expressed in xenopus oocytes assessed as inhibition of Ach- induced response at -70 mV holding potential and measured for 1 to 5 days in presence of Ach stimulation by voltage-clamp based electrophysiological method; type: cell-based, Oocyte; method in brief: as §1
[12] = molecular target: Neuronal acetylcholine receptor; alpha4/beta2 (Homo sapiens, UniProt P17787+P43681); experiment: Inhibition of human alpha4beta2 nAChR expressed in xenopus oocytes assessed as inhibition of Ach- induced response at -70 mV holding potential and measured for 1 to 5 days in presence of Ach stimulation by voltage-clamp based electrophysiological method; type: cell-based, Oocyte; method in brief: as §1
[13] = molecular target: Neuronal acetylcholine receptor; alpha4/beta2 (Rattus norvegicus, UniProt P09483+P12390); experiment: Inhibition of rat alpha4beta2 nAChR expressed in xenopus oocytes assessed as inhibition of Ach- induced response at -70 mV holding potential and measured for 1 to 5 days in presence of Ach stimulation by voltage-clamp based electrophysiological method; type: cell-based, Oocyte; method in brief: as §1
[14] = molecular target: Neuronal acetylcholine receptor; alpha4/beta4 (Homo sapiens, UniProt P30926+P43681); experiment: Inhibition of human alpha4beta4 nAChR expressed in xenopus oocytes assessed as inhibition of Ach- induced response at -70 mV holding potential and measured for 1 to 5 days in presence of Ach stimulation by voltage-clamp based electrophysiological method; type: cell-based, Oocyte; method in brief: as §1
[15] = molecular target: Neuronal acetylcholine receptor; alpha4/beta4 (Rattus norvegicus, UniProt P09483+P12392); experiment: Inhibition of rat alpha4beta4 nAChR expressed in xenopus oocytes assessed as inhibition of Ach- induced response at -70 mV holding potential and measured for 1 to 5 days in presence of Ach stimulation by voltage-clamp based electrophysiological method; type: cell-based, Oocyte; method in brief: as §1
[16] = molecular target: Nicotinic acetylcholine receptor alpha6/alpha3/beta4 (Homo sapiens, UniProt P30926+P32297+Q15825); experiment: Inhibition of human alpha6/alpha3beta4 nAChR expressed in xenopus oocytes assessed as inhibition of Ach- induced response at -70 mV holding potential and measured for 1 to 5 days in presence of Ach stimulation by voltage-clamp based electrophysiological method; type: cell-based, Oocyte; method in brief: as §1
[17] = molecular target: Nicotinic acetylcholine receptor alpha6/alpha3/beta4 (Rattus norvegicus, UniProt P04757+P12392+P43143); experiment: Inhibition of rat alpha6/alpha3beta4 nAChR expressed in xenopus oocytes assessed as inhibition of Ach- induced response at -70 mV holding potential and measured for 1 to 5 days in presence of Ach stimulation by voltage-clamp based electrophysiological method; type: cell-based, Oocyte; method in brief: as §1
[18] = Inhibition of human alpha6/alpha3beta2beta3 nAChR expressed in xenopus oocytes assessed as inhibition of Ach- induced response at -70 mV holding potential and measured for 1 to 5 days in presence of Ach stimulation by voltage-clamp based electrophysiological method; type: cell-based; details: Oocyte; method in brief: as §1
[19] = molecular target: Nicotinic acetylcholine receptor alpha6/alpha3/beta2/beta3 (Rattus norvegicus, UniProt P04757+P12390+P12391+P43143); experiment: Inhibition of rat alpha6/alpha3beta2beta3 nAChR expressed in xenopus oocytes assessed as inhibition of Ach- induced response at -70 mV holding potential and measured for 1 to 5 days in presence of Ach stimulation by voltage-clamp based electrophysiological method; type: cell-based, Oocyte; method in brief: as §1
[20] = molecular target: Neuronal acetylcholine receptor subunit alpha-7 (Homo sapiens, UniProt P36544); experiment: Inhibition of human alpha7 nAChR expressed in xenopus oocytes assessed as inhibition of Ach- induced response at -70 mV holding potential and measured for 1 to 5 days in presence of Ach stimulation by voltage-clamp based electrophysiological method; type: cell-based, Oocyte; method in brief: as §1
[21] = molecular target: Neuronal acetylcholine receptor subunit alpha-7 (Rattus norvegicus, UniProt Q05941); experiment: Inhibition of rat alpha7 nAChR expressed in xenopus oocytes assessed as inhibition of Ach- induced response at -70 mV holding potential and measured for 1 to 5 days in presence of Ach stimulation by voltage-clamp based electrophysiological method; type: cell-based, Oocyte; method in brief: as §1
Mus musculus = experiment: Analgesic activity against oxaliplatin-induced peripheral neuropathic pain mouse model assessed as reversal of oxaliplatin-induced cold allodynia by measuring withdrawal latency at 4 to 40 microg/kg, sc for 22 days (5 days per week) and measured after 24 hrs post-injection by cold-plate test chamber analysis; type: functional, organism-based; details: dose 4-40 µg/kg, time 22.0 day
Method in brief: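 Mice, 8 per group. Oxaliplatin 3.5 mg/kg i.p. and peptide 4 or 40 µg/kg s.c., both in sterile 0.9% NaCl, given daily Wed–Fri and Mon–Tue through day 22; controls received saline. Cold allodynia tested on days 8, 15 and 22, 24 h after the last injection. Cold plate: 2–5 min acclimation at 23 °C, then cooled 10 °C/min until both forepaws lifted with shaking or licking. Mean ± SEM versus vehicle.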

Chain of Neuronal acetylcholine receptor; alpha9/alpha10 (Q9UGM1 whole entry): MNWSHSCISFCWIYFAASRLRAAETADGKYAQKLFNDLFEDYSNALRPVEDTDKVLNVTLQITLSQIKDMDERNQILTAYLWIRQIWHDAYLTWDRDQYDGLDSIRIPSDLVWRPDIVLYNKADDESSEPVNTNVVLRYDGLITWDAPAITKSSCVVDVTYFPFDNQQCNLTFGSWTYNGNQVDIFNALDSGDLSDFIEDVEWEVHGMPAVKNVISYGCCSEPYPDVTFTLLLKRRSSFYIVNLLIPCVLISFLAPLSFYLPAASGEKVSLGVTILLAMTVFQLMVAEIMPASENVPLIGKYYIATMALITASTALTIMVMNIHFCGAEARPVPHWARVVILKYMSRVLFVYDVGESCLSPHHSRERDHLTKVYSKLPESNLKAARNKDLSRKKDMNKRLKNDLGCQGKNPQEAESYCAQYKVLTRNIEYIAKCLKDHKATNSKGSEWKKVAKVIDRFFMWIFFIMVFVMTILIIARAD
Chain of Neuronal acetylcholine receptor; alpha9/alpha10 (Q9GZZ6 whole entry): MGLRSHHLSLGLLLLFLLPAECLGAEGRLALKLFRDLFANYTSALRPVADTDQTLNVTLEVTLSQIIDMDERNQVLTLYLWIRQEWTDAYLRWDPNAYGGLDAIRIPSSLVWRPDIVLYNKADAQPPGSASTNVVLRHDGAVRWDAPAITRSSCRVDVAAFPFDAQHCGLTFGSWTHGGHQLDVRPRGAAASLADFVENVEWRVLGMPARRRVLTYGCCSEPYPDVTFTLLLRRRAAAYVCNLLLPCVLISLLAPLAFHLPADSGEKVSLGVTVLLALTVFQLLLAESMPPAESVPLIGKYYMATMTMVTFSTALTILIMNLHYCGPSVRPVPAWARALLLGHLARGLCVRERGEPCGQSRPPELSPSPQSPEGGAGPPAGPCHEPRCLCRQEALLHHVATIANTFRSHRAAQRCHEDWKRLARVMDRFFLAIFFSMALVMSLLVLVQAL
Chain of Neuronal acetylcholine receptor; alpha3/beta4 (Rattus norvegicus, UniProt P04757+P12392) (P04757 whole entry): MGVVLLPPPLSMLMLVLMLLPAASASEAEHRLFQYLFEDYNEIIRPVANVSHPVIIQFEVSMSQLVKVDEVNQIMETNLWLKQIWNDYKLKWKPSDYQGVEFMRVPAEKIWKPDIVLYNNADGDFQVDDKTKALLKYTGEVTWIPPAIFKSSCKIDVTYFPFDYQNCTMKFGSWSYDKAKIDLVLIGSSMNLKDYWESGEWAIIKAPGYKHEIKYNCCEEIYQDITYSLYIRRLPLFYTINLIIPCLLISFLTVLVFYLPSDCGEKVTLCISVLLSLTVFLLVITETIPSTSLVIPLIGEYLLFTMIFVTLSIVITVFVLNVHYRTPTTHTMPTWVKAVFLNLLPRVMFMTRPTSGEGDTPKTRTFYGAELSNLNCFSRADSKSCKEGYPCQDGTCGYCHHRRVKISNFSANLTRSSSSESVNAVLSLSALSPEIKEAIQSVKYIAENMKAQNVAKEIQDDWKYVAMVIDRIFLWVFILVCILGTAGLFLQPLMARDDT
Chain of Neuronal acetylcholine receptor; alpha3/beta4 (Rattus norvegicus, UniProt P04757+P12392) (P12392 whole entry): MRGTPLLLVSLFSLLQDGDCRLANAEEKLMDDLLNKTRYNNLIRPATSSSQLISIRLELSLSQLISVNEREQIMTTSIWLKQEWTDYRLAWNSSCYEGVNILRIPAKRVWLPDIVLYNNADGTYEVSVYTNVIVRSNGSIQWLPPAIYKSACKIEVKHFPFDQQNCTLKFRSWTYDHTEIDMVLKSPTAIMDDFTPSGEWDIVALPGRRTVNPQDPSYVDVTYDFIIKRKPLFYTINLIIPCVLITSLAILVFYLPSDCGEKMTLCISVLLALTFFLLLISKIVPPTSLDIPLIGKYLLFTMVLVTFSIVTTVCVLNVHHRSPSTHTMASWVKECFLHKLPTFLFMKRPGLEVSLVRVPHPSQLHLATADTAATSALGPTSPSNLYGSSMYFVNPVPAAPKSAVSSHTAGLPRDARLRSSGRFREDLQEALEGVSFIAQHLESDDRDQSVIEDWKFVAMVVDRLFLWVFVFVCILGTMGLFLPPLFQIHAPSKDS
Chain of Nicotinic acetylcholine receptor alpha6/alpha3/beta2/beta3 (P04757 whole entry): as the sequence (P04757 whole entry) above
Chain of Nicotinic acetylcholine receptor alpha6/alpha3/beta2/beta3 (P12390 whole entry): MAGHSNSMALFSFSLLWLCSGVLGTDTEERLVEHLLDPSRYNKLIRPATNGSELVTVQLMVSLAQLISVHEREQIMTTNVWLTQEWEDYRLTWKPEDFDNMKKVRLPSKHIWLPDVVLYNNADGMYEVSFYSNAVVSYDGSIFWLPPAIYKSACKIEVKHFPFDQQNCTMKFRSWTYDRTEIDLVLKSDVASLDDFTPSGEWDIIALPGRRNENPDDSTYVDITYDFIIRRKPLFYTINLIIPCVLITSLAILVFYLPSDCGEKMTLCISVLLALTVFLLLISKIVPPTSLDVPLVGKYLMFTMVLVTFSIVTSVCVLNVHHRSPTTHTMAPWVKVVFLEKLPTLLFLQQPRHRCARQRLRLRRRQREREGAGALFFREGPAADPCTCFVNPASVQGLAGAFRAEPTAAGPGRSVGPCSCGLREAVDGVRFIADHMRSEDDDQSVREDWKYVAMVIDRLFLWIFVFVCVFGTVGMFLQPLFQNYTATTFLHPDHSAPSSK
Chain of Nicotinic acetylcholine receptor alpha6/alpha3/beta2/beta3 (P12391 whole entry): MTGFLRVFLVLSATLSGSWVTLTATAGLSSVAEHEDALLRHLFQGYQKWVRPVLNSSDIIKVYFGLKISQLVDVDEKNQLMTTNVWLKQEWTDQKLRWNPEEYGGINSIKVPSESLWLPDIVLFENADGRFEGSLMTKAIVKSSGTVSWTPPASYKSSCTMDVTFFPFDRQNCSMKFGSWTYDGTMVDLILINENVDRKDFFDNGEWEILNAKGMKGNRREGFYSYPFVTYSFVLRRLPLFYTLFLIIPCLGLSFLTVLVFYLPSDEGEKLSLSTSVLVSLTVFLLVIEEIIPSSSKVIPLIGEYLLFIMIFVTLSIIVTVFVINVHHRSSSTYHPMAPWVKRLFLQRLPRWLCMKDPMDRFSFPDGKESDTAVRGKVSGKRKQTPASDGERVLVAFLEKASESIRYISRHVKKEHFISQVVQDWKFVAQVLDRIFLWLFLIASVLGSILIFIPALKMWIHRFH
Chain of Nicotinic acetylcholine receptor alpha6/alpha3/beta2/beta3 (P43143 whole entry): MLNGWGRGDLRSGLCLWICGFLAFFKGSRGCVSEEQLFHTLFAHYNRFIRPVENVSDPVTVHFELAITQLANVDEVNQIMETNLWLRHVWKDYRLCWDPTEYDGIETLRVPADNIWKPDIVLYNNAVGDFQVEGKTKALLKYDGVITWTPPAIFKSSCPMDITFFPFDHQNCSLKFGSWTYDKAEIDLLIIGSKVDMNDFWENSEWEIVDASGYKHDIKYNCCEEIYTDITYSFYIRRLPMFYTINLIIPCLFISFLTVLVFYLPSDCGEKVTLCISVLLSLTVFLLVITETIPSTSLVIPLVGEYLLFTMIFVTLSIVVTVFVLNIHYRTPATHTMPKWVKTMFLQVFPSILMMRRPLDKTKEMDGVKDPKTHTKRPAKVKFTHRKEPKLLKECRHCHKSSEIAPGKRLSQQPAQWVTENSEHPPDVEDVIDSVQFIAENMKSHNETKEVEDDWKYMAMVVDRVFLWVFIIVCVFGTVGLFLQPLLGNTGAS
Chain of Neuronal acetylcholine receptor; alpha3/beta2 (Rattus norvegicus, UniProt P04757+P12390) (P04757 whole entry): as the sequence (P04757 whole entry) above
Chain of Neuronal acetylcholine receptor; alpha3/beta2 (Rattus norvegicus, UniProt P04757+P12390) (P12390 whole entry): as the sequence (P12390 whole entry) above

**Q.** With `C[C@@H](O)[C@@H]1NC(=O)[C@H]2NC(=O)[C@H](NC(=O)CN)CSSC[C@H](NC(=O)[C@H](CCCNC(=N)N)NC(=O)[C@@H]3CCCN3C(=O)[C@H](CC(=O)O)NC1=O)C(=O)N[C@@H](CCCNC(N)=O)C(=O)N[C@@H](Cc1ccc(O)c(I)c1)C(=O)N[C@@H](CCC(N)=O)C(=O)N[C@H](C(=O)N[C@@H](Cc1ccc(O)cc1)C(=O)O)CSSC2(C)C` as the compound, how does the IC50 [1] read?
**A.** 1.3 nM

**Q.** For `C[C@@H](O)[C@@H]1NC(=O)[C@@H]2CSSC[C@@H](C(=O)N[C@@H](Cc3ccc(O)cc3)C(=O)O)NC(=O)[C@H](CCC(N)=O)NC(=O)[C@H](Cc3ccc(O)c(I)c3)NC(=O)[C@H](CCCNC(N)=O)NC(=O)[C@@H](NC(=O)[C@H](CCCNC(=N)N)NC(=O)[C@@H]3CCCN3C(=O)[C@H](CC(=O)O)NC1=O)C(C)(C)SSC[C@@H](NC(=O)CN)C(=O)N2`, which IC50 [1] is on record?
**A.** > 1000 nM

**Q.** With `C[C@@H](O)[C@@H]1NC(=O)[C@@H]2CSSC[C@@H](C(=O)N[C@@H](Cc3ccc(O)cc3)C(=O)O)NC(=O)[C@H](CCC(N)=O)NC(=O)[C@H](Cc3ccc(O)c(I)c3)NC(=O)[C@H](CCCNC(=N)N)NC(=O)[C@H](CSSC[C@@H](NC(=O)CN)C(=O)N2)NC(=O)[C@H](CCCNC(N)=O)NC(=O)[C@@H]2CCCN2C(=O)[C@H](CC(=O)O)NC1=O` as the compound, how does the IC50 [1] read?
**A.** 1.4 nM

**Q.** Which IC50 [2] does the source give for `C[C@@H](O)[C@@H]1NC(=O)[C@H]2NC(=O)[C@H](NC(=O)CN)CSSC[C@H](NC(=O)[C@H](CCCNC(=N)N)NC(=O)[C@@H]3CCCN3C(=O)[C@H](CC(=O)O)NC1=O)C(=O)N[C@@H](CCCNC(=N)N)C(=O)N[C@@H](Cc1ccc(O)c(I)c1)C(=O)N[C@@H](CCCN)C(=O)N[C@H](C(=O)N[C@H](CC(=O)N[C@@H](CCCNC(=N)N)C(=O)O)Cc1ccc(O)cc1)CSSC2(C)C` here?
**A.** > 10 µM

**Q.** What about the IC50 [3] of the same compound?
**A.** > 10 µM

**Q.** What about the IC50 [4] of the same compound?
**A.** > 10 µM

**Q.** And the IC50 [5]?
**A.** 0.39 nM

**Q.** And the IC50 [1]?
**A.** 0.05 nM

**Q.** And the IC50 [6]?
**A.** > 10 µM

**Q.** What about the IC50 [7] of the same compound?
**A.** > 10 µM

**Q.** What about the IC50 [8] of the same compound?
**A.** > 10 µM

**Q.** And the IC50 [9]?
**A.** > 10 µM

**Q.** What about the IC50 [10] of the same compound?
**A.** > 10 µM

**Q.** What about the IC50 [11] of the same compound?
**A.** > 10 µM

**Q.** What about the IC50 [12] of the same compound?
**A.** > 10 µM

**Q.** And the IC50 [13]?
**A.** > 10 µM

**Q.** What about the IC50 [14] of the same compound?
**A.** > 10 µM

**Q.** And the IC50 [15]?
**A.** > 10 µM

**Q.** And the IC50 [16]?
**A.** > 10 µM

**Q.** And the IC50 [17]?
**A.** > 10 µM

**Q.** And the IC50 [18]?
**A.** > 10 µM

**Q.** And the IC50 [19]?
**A.** > 10 µM

**Q.** What about the IC50 [20] of the same compound?
**A.** 115 nM

**Q.** What about the IC50 [21] of the same compound?
**A.** > 333 nM

**Q.** What about the Activity (Mus musculus) of the same compound?
**A.** Active

**Q.** With `C[C@@H](O)[C@@H]1NC(=O)[C@H]2NC(=O)[C@H](NC(=O)CN)CSSC[C@H](NC(=O)[C@H](CCCNC(=N)N)NC(=O)[C@@H]3CCCN3C(=O)[C@H](CC(=O)O)NC1=O)C(=O)N[C@@H](CCCNC(=N)N)C(=O)N[C@@H](Cc1ccc(O)c(I)c1)C(=O)N[C@@H](CCCN)C(=O)N[C@H](C(=O)N[C@H](CC(=O)N[C@@H](CCCN)C(=O)O)Cc1ccc(O)cc1)CSSC2(C)C` as the compound, how does the IC50 [1] read?
**A.** 0.34 nM

Reference: ChEMBL document CHEMBL5214907 (J Med Chem, 2021)
